Screening data from PubChem BioAssay.
OX1R antag-1: antagonists of human orexin 1 receptor (OX1R); 330,000 tested, 1.8% active; Orexin/Hypocretin receptor type 1 (Homo sapiens), O43613; inhibition, % at 6.6 µM; OX1R-expressing cells, FRET antagonist read-out; in the data active = inhibition mostly above about 38%, no sharp cut-off; inactive = mostly below about 40%;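 also: 0% = agonist challenge alone and 100% = reference antagonist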
GPR7 antag: GPR7 receptor antagonists, primary screen, cell-based, fluorescence, single concentration. GPR7-expressing cells, fluorescence antagonist assay. AID 1861, 2009. 290,000 tested, 1.1% active. inhibition, % at 4.4 µM. Neuropeptides B/W receptor type 1 (Homo sapiens), P48145; in the data active = inhibition above about 16%, passing the limit was not always enough;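 also: cells stimulated with the agonist NPW; 0% = agonist with vehicle and 100% = vehicle without agonist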
TAAR1 agonist: human TAAR1 agonists, primary screen, Fluo-8 calcium fluorescence, CHO RD-HGA16 cells. vehicle wells 0%, saturating PEA agonist 100%. 360,000 tested, 0.99% active. activation, % at 3 µM. AID 624467, 2012;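 active = activation above the mean activation of all test compounds in the run plus 3 SD, cut at about 38% in these data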
Target sequence (Q96RJ0 whole entry, looked up): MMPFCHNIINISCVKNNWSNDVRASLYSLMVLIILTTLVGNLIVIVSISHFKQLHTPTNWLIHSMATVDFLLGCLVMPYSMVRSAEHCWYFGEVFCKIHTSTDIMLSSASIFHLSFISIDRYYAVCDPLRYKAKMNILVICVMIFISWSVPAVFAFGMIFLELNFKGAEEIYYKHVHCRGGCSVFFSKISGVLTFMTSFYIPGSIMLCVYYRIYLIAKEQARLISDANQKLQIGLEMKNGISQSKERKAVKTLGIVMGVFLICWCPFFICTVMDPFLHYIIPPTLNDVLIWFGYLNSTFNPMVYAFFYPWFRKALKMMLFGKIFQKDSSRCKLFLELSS
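Repeats: no replicates (n 1) | Material: CHO-derived RD-HGA16 cells with stable Gα16 and human TAAR1 | Technique: Kinetic Fluo-8 calcium fluorescence | Schedule: 17-24 h seeding, 75 min 37 °C dye, 30 min RT | Evaluation: % activation from peak over basal fluorescence ratio, DMSO-to-PEA scaled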
CHO parental Ca: ATP-evoked calcium signal inhibitors, parental CHO, primary screen, counter-screen for OX1R antagonist project, cell-based, fluorescence, Fluo-8 calcium dye; parental CHO-K1, ATP-induced calcium, Fluo-8 fluorescence; inhibition, % at 5.6 µM; 330,000 tested, 0.63% active; AID 463079, 2010;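 active = inhibition above that plate's mean sample inhibition plus 3 SD, cut at about 26% in these data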;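 also: 0% = ATP-challenged DMSO wells and 100% = DMSO wells without ATP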
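Assay system: untransfected parental CHO cell line. Also added: ATP agonist challenge. Dosing: one dose, 5.6 µM nominal. Measured by: Fluo-8 fluorescence. Read-out: % inhibition. Benchmarks: ATP wells versus no-ATP DMSO wells. Repeats: no replicates.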
OX1R antag-2: OX1R (HCRTR1) antagonists, primary screen, fluorescence, CHO/OX1R cells, Fluo-8 calcium, orexin A; Orexin/Hypocretin receptor type 1 (Homo sapiens), O43613; Fluo-8 calcium fluorescence; inhibition, % at 5 µM; 330,000 tested, 0.43% active; AID 434989, 2010;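 active = inhibition above its plate's threshold, mean inhibition of all tested compounds on the plate plus 3 SD, cut at about 37% in these data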;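 also: 0% = orexin A challenge wells and 100% = SB-334867-A antagonist wells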
TAAR1 antag: human TAAR1 antagonists, primary screen, Fluo-8 calcium fluorescence, CHO RD-HGA16 cells; Trace amine-associated receptor 1 (Homo sapiens), Q96RJ0; antagonist; inhibition, % at 3 µM; 360,000 tested, 1.5% active;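 active = inhibition above a per-plate cutoff, the mean inhibition of test compounds on that plate plus 3 SD, cut at about 49% in these data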;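 also: 0% = DMSO plus EC80 beta-PEA response and 100% = DMSO alone without agonist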
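Test system: CHO RD-HGA16 cells bearing hTAAR1 | Reagent: β-PEA, EC80 | Compound dosing: 3 µM, single point | Schedule: Dye loading 75 min at 37 °C, then 30 min room temperature | Signal: Calcium fluorescence with Fluo-8 | Evaluation: Percent inhibition of PEA-evoked calcium signal, max/basal emission ratio | Control set: DMSO-only wells and EC80 β-PEA-stimulated wells | Repeats: Singlicate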
Starred values were filed as active, the others as inactive; / = no result given. Compounds with a hit are over-represented: about 4.5% of the library has one in this group of screens.

SMILES	OX1R antag-1	GPR7 antag	TAAR1 agonist	CHO parental Ca	OX1R antag-2	TAAR1 antag
COc1cccc(OCCn2cc(C(C)=O)c3ccccc32)c1	20	21	12	32*	1	21
CC(=O)N1CCN(C(=O)c2ccc3c(c2)S(=O)(=O)c2ccccc2C3=O)CC1	69*	-3	3	-14	-11	1
CC(=O)Nc1ccc(NC(=O)CS(=O)(=O)c2cn(CC(=O)N3CCC(C)CC3)c3ccccc23)cc1	14	-16	5	-12	-17	-23
Cc1ccc2[nH]c(=O)c(C(c3nnnn3CC3CCCO3)N3CCc4ccccc4C3)cc2c1 (centres undefined)	19	15	27	2	-9	0
O=C(Nc1nnc(S(=O)(=O)N2CCCCCC2)s1)c1ccc(Cl)cc1	10	-4	3	1	-8	-14
O=C(CN1CCCCCC1)Nc1ccc(F)c(F)c1	6	-1	7	-9	-12	-23
CCN(CC)C(=O)c1oc2ccc(S(=O)(=O)N3CC(C)CC(C)C3)cc2c1C (centres undefined)	60	4	6	41*	33	-1
O=c1[nH]c2ccc(Cl)cc2c(-c2ccccc2)c1SC(=S)N1CCOCC1	35	4	30	-18	25	56*
O=S1(=O)CC(N2CC=CC2)CN1Cc1cn(Cc2ccc(Cl)cc2)nn1 (centres undefined)	/	/	1	/	/	-18
COCCNC(=O)C1(C)CCCN(C(=O)c2ccc(-c3ccccc3)cc2)C1 (centres undefined)	/	/	1	/	/	-5
COc1cccc(-c2nc3nc(C)cc(C)n3c2NC2CCCC2)c1	/	/	0	/	/	-4
CC1CC(=O)NN=C1c1ccc(NCCO)c([N+](=O)[O-])c1 (centres undefined)	59*	-9	7	-11	4	-1
COC(=O)[C@@]12C[C@@H](CC(=O)N3CCCC3)C(=O)N(Cc3cccc4ccccc34)C1=CCC(C)(C)C2	/	/	1	/	/	2
COc1ccc(CC(=O)Nc2ccc(C(C)=O)cc2)cc1	21	25*	0	-4	-72	7
COc1ccc(CCNC2=CC(=O)N(c3ccc(F)cc3)C2=O)cc1	21	-4	22	39*	-8	-11
Cn1c(O)c(/C=C2\C=Nc3ccccc32)sc1=Nc1ccc(C(=O)O)cc1	4	-16	1	-2	0	-2
C=CCNc1ncnc2c1ncn2[C@H]1CN(C2CCCC2)C[C@@H](CO)O1	/	/	1	/	/	-13
COc1ccc(C(C(=O)NCc2ccccc2)N(Cc2ccco2)C(=O)c2snc(C(N)=O)c2N)cc1 (centres undefined)	23	-1	17	-3	-11	64*
Cc1cc(CNC(=O)COc2ccc(F)cc2F)c2ccccc2n1	30	-16	4	-10	-7	-12
CN(C)c1ccc(/C=C/c2nc3ccccc3c(=O)n2-c2ccc(C(=O)O)cc2)cc1	14	17	33	64*	83*	39
COc1c(OC(C)=O)ccc(/C=C/c2ccc3ccccc3n2)c1[N+](=O)[O-]	42*	5	9	-7	2	17
O=C(Nc1ccc(Nc2ccccc2)cc1)c1ccc(Cl)c([N+](=O)[O-])c1	31	-12	5	14	-9	51*
CCCOc1ccccc1C1CC(=O)NC2=C1C(=O)CCC2 (centres undefined)	26	3	11	-7	-25	6
CCOc1cc(C(c2c(C)[nH][nH]c2=O)c2c(C)[nH][nH]c2=O)cc([N+](=O)[O-])c1O	25	-9	0	-1	-10	-18
COC(=O)c1cn(NC(=O)Cc2ccc(OC)c(OC)c2)c(=O)c2ccccc12	48*	-2	2	-13	-8	-4
O=C(CCNS(=O)(=O)c1cccc2nsnc12)NCc1ccccc1	77*	-9	4	-1	-16	-27
Cc1ccc(S(=O)(=O)NC(=O)Nc2ccc(N(C)C)cc2)cc1	51*	-4	0	-6	-16	-19
COc1cc(Cl)c(CN2CCC(CO)(CCOc3ccccc3)CC2)cc1OC	4	3	18	-17	-32	-20
